The target of assay [1] is Vasopressin V2 receptor (Sus scrofa) (UniProt P32307). Kind of assay: Inhibition constant for [3H]LVP binding to medullary membranes of pig kidney. Type of assay: tissue-based. In a few lines:
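V2 receptor affinity measured on pig renal medullary membranes by competition with tritiated LVP, expressed as Kbind. Each determination averages triplicate tests, and the value averages (n) determinations.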

Assay [2] has as its target Vasopressin V2 receptor (Rattus norvegicus) (UniProt Q00788). Description: Dose required to lower urine osmolality to 300 mOsm/kg in rat. In a few lines: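 Male rats deprived of food and water overnight to reach a stable hydropenic state (raised plasma vasopressin, urine osmolality ≈1500 mOsm/kg H2O). Antagonist given at varying doses to groups of four rats. Urine volume and osmolality measured. The value is the dose that brings urine osmolality down to 300 mOsm/kg. Each determination averages four rats, and the reported value averages (n) determinations.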

Assay [3] has as its target Vasopressin V2 receptor (Homo sapiens, UniProt P30518). Kind of assay: Inhibition constant for vasopressin-stimulated adenylate cyclase of medullary membranes of human kidney. The method, boiled down:
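Human renal medullary membrane preparations used. Antagonism measured as inhibition of LVP-stimulated adenylate cyclase, expressed as Ki. Only selected analogues tested. Each determination averages triplicate tests, and the value averages (n) determinations.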

Assay [4] has as its target Vasopressin V2 receptor (Sus scrofa, UniProt P32307). Description: Inhibition constant for vasopressin-stimulated adenylate cyclase of medullary membranes of pig kidney. The method, boiled down:
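Antagonism measured on pig renal medullary membranes as inhibition of LVP-stimulated adenylate cyclase, expressed as inhibition constant Ki. Each determination averages triplicate tests, and the value averages (n) determinations.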

Numbered stars: 1 amine (or outer) side, 2 acyl side, 3 side chain; on linkers, the order of the positions; unused ones are H or OH. Bridge positions count the residues as written; N and C are the ends. Square brackets hold non-standard residues; d marks the D form. Peptide text beside a SMILES is read from it. * marks the point of attachment. X1 = O=C(CC1(S[*:2])CCCCC1)[*:1]; Agmatine = N=C(N)NCCCCN*

Broadly, the Ki is the dissociation constant of the complex between target and ligand, obtained from inhibition or displacement.

Chain of Vasopressin V2 receptor (Homo sapiens, UniProt P30518) (P30518 whole entry): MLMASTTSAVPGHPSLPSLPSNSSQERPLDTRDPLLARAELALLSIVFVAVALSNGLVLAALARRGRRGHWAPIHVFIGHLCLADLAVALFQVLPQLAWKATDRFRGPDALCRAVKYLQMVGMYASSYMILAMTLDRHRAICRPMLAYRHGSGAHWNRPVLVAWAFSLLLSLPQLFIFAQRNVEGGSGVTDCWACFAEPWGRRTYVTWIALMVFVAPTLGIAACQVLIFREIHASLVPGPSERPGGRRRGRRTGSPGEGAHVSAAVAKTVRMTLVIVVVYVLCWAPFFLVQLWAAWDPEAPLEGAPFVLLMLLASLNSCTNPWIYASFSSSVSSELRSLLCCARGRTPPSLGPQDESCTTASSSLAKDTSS
Chain of Vasopressin V2 receptor (Sus scrofa, UniProt P32307) (P32307 whole entry): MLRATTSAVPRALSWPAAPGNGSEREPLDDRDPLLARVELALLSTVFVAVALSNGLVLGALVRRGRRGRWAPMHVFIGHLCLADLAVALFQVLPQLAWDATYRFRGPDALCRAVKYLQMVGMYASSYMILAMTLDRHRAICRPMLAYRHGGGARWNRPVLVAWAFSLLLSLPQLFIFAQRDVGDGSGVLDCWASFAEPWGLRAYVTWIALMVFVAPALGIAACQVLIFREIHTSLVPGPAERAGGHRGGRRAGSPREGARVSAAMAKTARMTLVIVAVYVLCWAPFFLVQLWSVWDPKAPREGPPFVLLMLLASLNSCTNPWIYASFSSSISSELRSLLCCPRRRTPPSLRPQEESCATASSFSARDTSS
Chain of Vasopressin V2 receptor (Sus scrofa) (P32307 whole entry): as above
Chain of Vasopressin V2 receptor (Rattus norvegicus) (Q00788 whole entry): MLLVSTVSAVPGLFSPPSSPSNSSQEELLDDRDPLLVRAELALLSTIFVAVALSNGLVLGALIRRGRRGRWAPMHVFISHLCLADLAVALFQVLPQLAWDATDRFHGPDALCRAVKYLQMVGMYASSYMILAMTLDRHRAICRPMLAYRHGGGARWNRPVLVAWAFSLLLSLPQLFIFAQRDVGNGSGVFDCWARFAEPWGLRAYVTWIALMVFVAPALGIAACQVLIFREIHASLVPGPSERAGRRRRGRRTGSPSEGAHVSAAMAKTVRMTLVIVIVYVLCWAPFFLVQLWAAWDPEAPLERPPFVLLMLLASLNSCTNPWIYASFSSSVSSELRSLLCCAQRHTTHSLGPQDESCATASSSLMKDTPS

`CCOc1ccc(C[C@H]2NC(=O)CC3(CCCCC3)SSC[C@H](C(=O)N[C@H](CCCCN)C(N)=O)NC(=O)[C@@H](CC(N)=O)NC(=O)[C@H](C(C)C)NC(=O)[C@@H](Cc3ccccc3)NC2=O)cc1` displayed a K bind in assay [1] of 26 nM. The molecule further displayed an ED300 in assay [2] of 0.059 mg/kg. The molecule further yielded an inhibition constant (Ki) in assay [3] of 3.3 nM.

For `CCOc1ccc(C[C@H]2NC(=O)CC3(CCCCC3)SSC[C@@H](C(=O)N3CCC[C@H]3C(=O)NCCCCN=C(N)N)NC(=O)[C@H](CC(N)=O)NC(=O)[C@H](C(C)C)NC(=O)[C@H](Cc3ccccc3)NC2=O)cc1` ([dY](Et)FVNCP-Agmatine; linker N-5 via X1), the Ki in assay [4] stood at 6 nM; in assay [3], 3.7 nM.

Source of the values: ChEMBL document CHEMBL1124391, “Structure-activity relationships of novel vasopressin antagonists containing C-terminal diaminoalkanes and (aminoalkyl)guanidines” (J Med Chem, 1989).
